Test results from ChEMBL document CHEMBL1153088, “Discovery of benzo[g]indol-3-carboxylates as potent inhibitors of microsomal prostaglandin E(2) synthase-1” (Bioorg Med Chem, 2009).
Values belong to the molecule of their own block, whether it stands above or below them. The source made the active and inactive calls. No cut-off for these calls is given here.

Legend:
[1] = biological target: T1, Prostaglandin E synthase (Homo sapiens) (UniProt O14684); experiment: Inhibition of mPGES1 in IL1-beta induced human A549 cell microsomal membrane at 10 uM assessed as enzyme residual activity by PGE2 formation assay relative to untreated control; assay type: microsomes; settings: Microsome
T1 sequence (whole entry): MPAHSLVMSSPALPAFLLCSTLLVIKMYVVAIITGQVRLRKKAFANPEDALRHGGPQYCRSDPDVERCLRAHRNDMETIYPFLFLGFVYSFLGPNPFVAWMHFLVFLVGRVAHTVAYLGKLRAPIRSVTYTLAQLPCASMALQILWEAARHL
How it was run: (§1)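 Microsomes from A549 cells treated with IL-1β (1 ng/ml, 72 h) were used at 50 µg/ml in 0.1 M potassium phosphate pH 7.4 with 2.5 mM glutathione. Compound (DMSO 1% final) was preincubated 15 min at 4 °C, then PGH2 was added (20 µM final) for 1 min at 4 °C.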

[2] = biological target: T2, Prostaglandin G/H synthase 1 (Ovis aries) (UniProt P05979); experiment: Inhibition of ovine COX1 assessed as residual enzyme activity at 10 uM relative to untreated control
T2 sequence (whole entry): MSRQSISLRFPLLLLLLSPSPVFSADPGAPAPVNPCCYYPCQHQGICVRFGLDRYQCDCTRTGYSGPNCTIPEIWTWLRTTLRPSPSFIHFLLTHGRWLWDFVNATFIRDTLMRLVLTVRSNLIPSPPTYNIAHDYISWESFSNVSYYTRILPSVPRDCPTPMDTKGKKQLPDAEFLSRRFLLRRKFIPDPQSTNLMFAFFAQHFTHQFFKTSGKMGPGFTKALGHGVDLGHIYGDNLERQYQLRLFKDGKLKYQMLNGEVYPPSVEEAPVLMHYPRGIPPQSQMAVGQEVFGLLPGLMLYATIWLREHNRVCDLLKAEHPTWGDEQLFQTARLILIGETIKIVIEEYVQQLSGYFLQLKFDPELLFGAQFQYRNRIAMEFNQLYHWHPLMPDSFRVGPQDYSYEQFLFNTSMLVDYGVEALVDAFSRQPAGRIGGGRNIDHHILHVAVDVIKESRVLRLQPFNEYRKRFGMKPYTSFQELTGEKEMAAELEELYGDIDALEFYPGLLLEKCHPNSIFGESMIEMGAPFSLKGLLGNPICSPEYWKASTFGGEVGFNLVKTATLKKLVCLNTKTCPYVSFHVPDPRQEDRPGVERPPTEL
How it was run: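 Purified ovine COX-1 (50 units) in 1 ml of 100 mM Tris pH 8 containing 5 mM glutathione, 5 µM hemoglobin and 100 µM EDTA was preincubated with compound for 5 min at 4 °C and prewarmed 60 s at 37 °C. The reaction was started with 5 µM AA and run 5 min at 37 °C, and 12-HHT was analysed by HPLC.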

Prostaglandin E synthase [3] = biological target: T3, Prostaglandin E synthase (Homo sapiens, UniProt O14684); experiment: Inhibition of mPGES1 in IL1-beta induced human A549 cell microsomal membrane assessed as blockade of conversion of PGH2 to PGE2; assay type: microsomes, Microsome; how it was run: as §1
T3 sequence (O14684 whole entry): T1 sequence (whole entry)

[4] = biological target: T1, Prostaglandin E synthase (Homo sapiens); experiment: Inhibition of mPGES1 in IL1-beta induced human A549 cells assessed as PGE2 production at 30 uM preincubated for 10 mins; assay type: cell-based; set-up: scale not given: the % may be the effect or the level left
How it was run: (§2)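 Intact IL-1β-induced A549 cells (4×10^6/ml PBS, 1 mM CaCl2) were preincubated with compound (DMSO ≤0.3%) for 10 min at 37 °C. [3H]PGE2 was separated by RP-18 SPE/HPLC and counted by liquid scintillation.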

[5] = biological target: T1, Prostaglandin E synthase (Homo sapiens); settings: A549, Microsome, 3 uM
[6] = biological target: T1, Prostaglandin E synthase (Homo sapiens); settings: A549, Microsome, 30 uM
[7] = biological target: T1, Prostaglandin E synthase (Homo sapiens); settings: A549, Microsome, 0.3 uM
[8] = biological target: T1, Prostaglandin E synthase (Homo sapiens); settings: A549, Microsome, 3 uM; remark: listed apart in the source
Mus musculus = experiment: Antiinflammatory activity in CD1 mouse assessed as inhibition of carrageenan-induced paw edema at 5 mg/kg, ip administered 30 mins before carrageenan challenge relative to untreated control; assay type: functional; settings: route intraperitoneal
How it was run: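 Male adult CD1 mice, n=10 per group, given the compound ip (vehicle 2% DMSO) 30 min before subplantar 1% λ-carrageenan in saline (0.05 ml). Paw volume was measured double blind by hydroplethysmometer just before injection and at 2, 4 and 6 h. Inhibition was taken at the 4 h reading versus vehicle.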

Rattus norvegicus [9] = experiment: Antiinflammatory activity in Wistar Han rat assessed as reduction in exudate volume at 5 mg/kg, ip administered 30 mins before carrageenan challenge; assay type: functional, organism-based; set-up: dose 5 mg/kg
Rattus norvegicus [10] = experiment: Antiinflammatory activity in Wistar Han rat assessed as reduction in inflammatory cell numbers at 5 mg/kg, ip administered 30 mins before carrageenan challenge; assay type: functional, organism-based; set-up: dose 5 mg/kg
A549 = experiment: Toxicity in human A549 cells assessed as reduction of cell viability by MTT assay; assay type: cell-based
How it was run: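 A549 cells (4×10^4 per 100 µl) were plated for 16 h, then exposed to compounds at 30 µM (DMSO ≤0.3%) for 5 h. MTT was added for 4 h, formazan was solubilized in 10% SDS/20 mM HCl, and absorbance at 595 nm was read relative to vehicle-treated cells.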

[11] = biological target: Prostaglandin G/H synthase 1 (Homo sapiens) (UniProt P23219); experiment: Inhibition of COX1 in platelets assessed as inhibition of 12-HHT formation at 10 uM by RP-HPLC
Sequence of Prostaglandin G/H synthase 1 (Homo sapiens) (P23219 whole entry): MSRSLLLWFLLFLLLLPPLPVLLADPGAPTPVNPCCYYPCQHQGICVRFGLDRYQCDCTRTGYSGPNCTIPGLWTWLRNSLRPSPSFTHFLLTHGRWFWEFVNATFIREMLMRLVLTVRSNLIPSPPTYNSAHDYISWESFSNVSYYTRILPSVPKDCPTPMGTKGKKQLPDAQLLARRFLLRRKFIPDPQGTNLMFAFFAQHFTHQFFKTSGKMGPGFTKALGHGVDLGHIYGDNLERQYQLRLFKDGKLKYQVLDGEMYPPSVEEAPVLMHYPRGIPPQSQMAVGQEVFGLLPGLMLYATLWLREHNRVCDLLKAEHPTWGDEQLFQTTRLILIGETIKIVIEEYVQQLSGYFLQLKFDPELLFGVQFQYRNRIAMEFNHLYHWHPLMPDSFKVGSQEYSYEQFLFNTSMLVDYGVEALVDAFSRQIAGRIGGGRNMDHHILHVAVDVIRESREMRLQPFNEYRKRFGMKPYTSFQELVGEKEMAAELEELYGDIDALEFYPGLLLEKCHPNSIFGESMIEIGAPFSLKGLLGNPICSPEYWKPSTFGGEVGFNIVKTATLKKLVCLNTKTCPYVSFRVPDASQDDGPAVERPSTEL
How it was run: (§3)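 Freshly isolated human platelets (10^8/ml PBS with 1 mM CaCl2) were preincubated with compound (DMSO ≤0.3%), then stimulated with 5 µM AA for 5 min at 37 °C. 12-HHT was extracted and quantified by RP-HPLC. Mean ± SE, n=3–5.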

Prostaglandin E synthase [12] = biological target: T3, Prostaglandin E synthase; experiment: Inhibition of mPGES1 in IL1-beta induced human A549 cells assessed as PGE2 production preincubated for 10 mins; assay type: cell-based
How it was run: as §2, with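 “°C. They were then stimulated with 2.5 µM A23187 plus 1 µM AA and [3H]AA (18.4 kBq) for 15 min, and the reaction was stopped on ice.” for “°C.”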

[13] = biological target: T4, Prostaglandin G/H synthase 2 (Homo sapiens) (UniProt P35354); experiment: Inhibition of COX2 in IL1-beta induced human A549 cells assessed as 6-keto-PGF1-alpha formation up to 30 uM preincubated for 15 mins by ELISA; assay type: cell-based
T4 sequence (whole entry): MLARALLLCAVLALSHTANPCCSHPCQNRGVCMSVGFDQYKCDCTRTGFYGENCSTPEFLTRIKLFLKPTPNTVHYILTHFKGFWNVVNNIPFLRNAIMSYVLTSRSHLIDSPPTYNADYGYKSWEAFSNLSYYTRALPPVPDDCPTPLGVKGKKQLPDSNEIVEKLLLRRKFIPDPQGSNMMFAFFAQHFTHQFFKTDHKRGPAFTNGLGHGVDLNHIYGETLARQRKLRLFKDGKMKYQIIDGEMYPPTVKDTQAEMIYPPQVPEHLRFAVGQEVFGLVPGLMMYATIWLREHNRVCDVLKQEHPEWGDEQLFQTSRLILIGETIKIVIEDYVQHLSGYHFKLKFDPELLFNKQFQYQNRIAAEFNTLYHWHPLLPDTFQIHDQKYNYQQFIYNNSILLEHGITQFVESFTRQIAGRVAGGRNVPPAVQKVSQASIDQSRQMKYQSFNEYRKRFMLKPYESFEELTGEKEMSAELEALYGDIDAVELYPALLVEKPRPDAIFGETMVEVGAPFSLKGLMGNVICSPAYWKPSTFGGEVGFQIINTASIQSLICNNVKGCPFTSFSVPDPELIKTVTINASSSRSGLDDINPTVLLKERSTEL
How it was run: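 A549 cells were induced with IL-1β (1 ng/ml, 72 h, 2% FCS). Cells at 5×10^6 per ml PBS with 1 mM CaCl2 were preincubated 15 min at 37 °C, then given 30 µM AA for 15 min at 37 °C, and the reaction was stopped on ice. Released 6-keto PGF1α was measured by monoclonal-antibody ELISA with β-galactosidase tracer read at 550 nm.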

[14] = biological target: T1, Prostaglandin E synthase (Homo sapiens); experiment: Inhibition of mPGES1 in IL1-beta induced human A549 cells assessed as PGE2 production at 5 uM preincubated for 10 mins; assay type: cell-based
How it was run: as §2, with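 “°C. They were then stimulated with 2.5 µM A23187 plus 1 µM AA and [3H]AA (18.4 kBq) for 15 min, and the reaction was stopped on ice.” for “°C.”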

[15] = biological target: Prostaglandin G/H synthase 1 (Homo sapiens) (UniProt P23219); experiment: Inhibition of COX1 in platelets assessed as inhibition of 12-HHT formation up to 30 uM uM by RP-HPLC; how it was run: as §3

- Activity [4]: 37%
- inhibition [5]: Active
- Activity [2]: 42%
- inhibition [6]: 82%
- inhibition [7]: inactive
- inhibition [8]: Active
Compound: CC(C)c1ccc2c(c1)c(SC(C)(C)C)c(CC(C)(C)C(=O)O)n2Cc1ccc(Cl)cc1

- Activity [4]: 35%
- inhibition [2]: inactive
- IC50 (Prostaglandin E synthase [3]): 1600 nM
- inhibition [11]: 31%
- IC50 (Prostaglandin E synthase [12]; a549): Dose-dependent effect
- IC50 (Prostaglandin E synthase [12]; read-out: IC50): 7900 nM
- inhibition [13]: inactive
- Activity [1]: 13%
Compound: CCOC(=O)c1c(Nc2cccc(Cl)c2)[nH]c2c1cc(O)c1ccccc12
- Activity (A549): Non-toxic

- inhibition [14]: Active
Compound: Cc1ccc(-c2cc(C(F)(F)F)nn2-c2ccc(S(N)(=O)=O)cc2)cc1

The remaining lines, values behind:

Compound: CCOC(=O)c1c(Nc2cccc(Cl)c2)[nH]c2ccc(O)cc12
- Activity [1]: 83%

Compound: CCOC(=O)c1c(Cc2cccc(F)c2)[nH]c2c1cc(O)c1ccccc12
- inhibition [2]: inactive
- IC50 (Prostaglandin E synthase [3]): 500 nM
- Activity [1]: 5%

Compound: COc1ccc2c(c1)c(CC(=O)O)c(C)n2C(=O)c1ccc(Cl)cc1 [INDOMETHACIN]
- inhibition in vivo at 5 mg/kg (Mus musculus): 57%
- inhibition (Rattus norvegicus [9]): Active
- inhibition (Rattus norvegicus [10]): Active

Compound: CCOC(=O)c1c(Cc2cccc(Cl)c2)n(Cc2ccccc2)c2c1cc(O)c1ccccc12
- Activity [4]: 35%
- inhibition [1]: inactive

Compound: CCOC(=O)c1c(Cc2ccccc2Cl)[nH]c2c1cc(O)c1ccccc12
- Activity [4]: 35%
- inhibition [15]: inactive
- Activity [2]: 89%
- IC50 (Prostaglandin E synthase [3]): 100 nM
- IC50 (Prostaglandin E synthase [12]; read-out: IC50): 20500 nM
- inhibition [13]: inactive
- Activity [1]: 14%

Compound: CCOC(=O)c1c(Cc2cccc(Br)c2)[nH]c2c1cc(O)c1ccccc12
- Activity [2]: 82%
